Assay results as given in ChEMBL document CHEMBL2434878, “Synthesis and antimycobacterial activity of analogues of the bioactive natural products sampangine and cleistopholine” (Eur J Med Chem, 2013).

tested on: Mycobacterium tuberculosis variant bovis; test: Antimicrobial activity against Mycobacterium bovis AN5 expressing luciferase reporter gene assessed as growth inhibition after 6 days by luminometry; format: functional; conditions: AN5, 144 h
How it was run: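 Other mycobacteria (M. avium ssp. avium ATCC 15769, ssp. paratuberculosis ATCC 19698, M. bovis AN5) were grown in 7H9 with 10% OADC and 0.2% glycerol; M. bovis had 0.05% Tween 80 in place of glycerol, and paratuberculosis had mycobactin J (2 mg/ml); all were grown at 39 °C. Serial dilutions were tested by the luciferase luminometry assay and the 50% growth-reduction concentration was read.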

Question: With `O=C1c2ccccc2C(=O)c2c(O)cc(-c3ccccc3)cc21` as the compound, how does the GI50 read?
Answer: 800 nM

Question: How did the GI50 turn out when `COc1ccc(-c2cc(O)c3c(c2)C(=O)c2ccccc2C3=O)cc1` was run?
Answer: 380 nM

Question: Which GI50 does the source give for `CN(C)/C=C/c1nc(-c2ccccc2)cc2c1C(=O)c1ccccc1C2=O` here?
Answer: 640 nM

Question: For `COc1ccc(-c2cc3c(c(/C=C/N(C)C)n2)C(=O)c2ccccc2C3=O)cc1`, which GI50 is on record?
Answer: 470 nM

Question: Which GI50 does the source give for `CN(C)/C=C/c1nc(-c2ccc(F)cc2)cc2c1C(=O)c1ccccc1C2=O` here?
Answer: 480 nM

Question: How did the GI50 turn out when `CN(C)/C=C/c1nc(-c2ccc(Cl)cc2)cc2c1C(=O)c1ccccc1C2=O` was run?
Answer: 490 nM

Question: Which GI50 does the source give for `Cc1ccc(-c2cc3c(c(/C=C/N(C)C)n2)C(=O)c2ccccc2C3=O)cc1` here?
Answer: 580 nM

Question: Which GI50 does the source give for `O=C1c2ccccc2-c2nccc3nc(-c4ccccc4)cc1c23` here?
Answer: 670 nM

Question: With `COc1ccc(-c2cc3c4c(nccc4n2)-c2ccccc2C3=O)cc1` as the compound, how does the GI50 read?
Answer: 520 nM

Question: With `O=C1c2ccccc2-c2nccc3nc(-c4ccc(F)cc4)cc1c23` as the compound, how does the GI50 read?
Answer: 670 nM
